Compound activity from PubChem.
NF-kB neuron act – raises NF-kB expression in human neuronal cells | NF-kB reporter expression; active compounds read high | fold change at 12.5 µM | hit rate 1.6% among 190,000 | AID 1239; in the data active means fold change above about 3.3
STAT1 act – activators of IFN-gamma induced STAT1 signaling; NIH 3T3 STAT1-luciferase reporter, luminescence; 100% = IFN-gamma alone, no compound; activation (% of control), % at 5.5 µM; hit rate 2.6% among 200,000;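 active means activation above the screen-wide mean activation plus 3 SD, cut at about 130% in these data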
APP 5'UTR act – activates APP 5'UTR luciferase reporter; hit rate 1% among 190,000; activation, % at 2 µM; SH-SY5Y APP 5'UTR luciferase reporter, luminescence; zero percent = DMSO vehicle wells; AID 1276;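 active means activation above a set limit, based on mean plus 3 SD of controls, cut at about 140% in these data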
STAT1 blocker – STAT1 signaling inhibition; hit rate 0.35% among 200,000; inhibition, % at 5.5 µM; NIH 3T3 STAT1-luciferase reporter, IFN-gamma, luminescence;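 active means inhibition above a set limit, the mean inhibition across all tested compounds plus 3 SD, cut at about 34% in these data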
STAT3 blocker – inhibitors of IL-6 induced STAT3 signaling; inhibition, % at 5.5 µM; hit rate 0.89% among 190,000; U3A cells, IL-6 STAT3-luciferase reporter, luminescence; host cell line lacks STAT1;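 active means inhibition above the mean inhibition across all screened compounds plus 3 SD, cut at about 44% in these data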
STAT3 act – STAT3 signaling activation; hit rate 0.91% among 190,000; U3A cells, IL-6 STAT3-luciferase reporter, luminescence; 100% = signal with IL-6 EC80 alone; activation (% of control), % at 5.6 µM;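 active means activation above the screen-wide mean of compound activation plus 3 SD, cut at about 130% in these data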
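Test system: STAT3-luciferase reporter U3A cells; Detection: reporter luminescence signal; Times: 1 h compound pre-exposure, 6 h IL-6 stimulation, 37 °C; Benchmarks: IL-6-only high control; Also added: IL-6 stimulus at 33 ng/mL final.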
Of the large screens only hits and unclear results are named; the others gave an inactive call. Compounds with a hit are over-represented: about 4.9% of the library has one in this group of screens.

COc1cc(NC(=O)c2cc3sccc3n2C)cc(OC)c1	STAT1 act 132
COC(=O)c1ccccc1NC(=O)CSc1nnc(-c2ccc(C)cc2)o1	none
CCOc1ncccc1C(=O)OCc1ccc(Cl)cc1	none
O=C(NCCCN1CCCCCC1)c1ccc2c(c1)NC(=O)C(N1CCOCC1)S2 (configuration not stated)	none
CCOc1ccc(-c2c(C)n([O-])c3c([n+]2=O)CCCCC3)cc1	none
CC(=O)N(CN1C(=O)c2ccccc2C1=O)c1ccc2c(c1)oc1ccccc12	none
Cc1ccc(/C=N/Nc2cccc3cccnc23)c(O)c1	NF-kB neuron act 7.5
COC(=O)c1cc2ccsc2n1CC(=O)Nc1ccc(N(C)C)cc1	none
Cc1c(CN(C)C)c2c(n1C)C(=O)c1ccc(Br)cc1-2	NF-kB neuron act 3.3
Cc1c(-c2ccc(Br)cc2)nc2ccccn12	STAT1 act 148
Cc1ccc2nc(NC(=O)COC(=O)c3ccncc3)sc2c1	none
Cc1cc([N+](=O)[O-])nn1CC(=O)NCc1nc2ccccc2[nH]1	none
O=C(Nc1ccc(N2CCOCC2)cc1N1CCOCC1)c1cccs1	none
Cc1cc(C)cc(C(=O)Nc2ccc(N3CCN(S(C)(=O)=O)CC3)cc2)c1	none
COc1cccc(OC)c1CN1CCCC(C(=O)c2ccccc2SC)C1 (configuration not stated)	none
COC(/C=C/Nc1ccc(C)cc1)=C(C#N)C#N	STAT3 act 136
O=C(Nc1cnc2ccccn2c1=O)c1ccc(Cl)cc1	STAT1 act 130
Cn1ncc(Cl)c1C(=O)N1CCCc2ccccc21	none
O=C(Nc1ccc2c(c1)OCO2)c1ccncc1	none
CCc1cc2c(=O)c(-c3ccc4c(c3)OCCO4)coc2cc1OC(=O)c1ccco1	APP 5'UTR act 141.0
COc1ccc(C(=O)N/C(=C/c2cccs2)c2nc3ccccc3[nH]2)cc1OC	none
Cc1ccc(Nc2nc(COC(=O)COc3ccc(C=O)cc3)cs2)cc1	STAT1 act 131
Cc1ccc(OCc2nc(-c3ccccn3)no2)cc1	NF-kB neuron act 5.1, APP 5'UTR act 139
COc1ccc(-c2ccc(SCC(=O)Nc3nccs3)nn2)cc1OC	STAT3 act 135
O=C(c1cc(COc2ccc3ncccc3c2)on1)N1CCCC(O)C1 (configuration not stated)	none
CC1=NN(C(N)=S)C(=O)C1N=Nc1ccc(C)cc1C (configuration not stated)	STAT1 act 137.1
Cc1cc(C)cc(NC(=O)c2ccc(CSc3nnc(C)s3)cc2)c1	none
COc1ccc(-c2noc(CCC(=O)O)n2)cc1	none
CCCCc1c(C)c2ccc(OCC(C)=O)cc2oc1=O	STAT1 act 133
Cc1nc(SCc2ccc(Cl)cc2)ncc1C(=O)O	NF-kB neuron act 6.39
Cc1[nH]nc2c1C(c1cc(Br)cs1)C(C#N)=C(N)O2 (configuration not stated)	none
CC(C)(C)c1ccc(C(=O)c2c[nH]c(C(=O)O)c2)cc1	STAT1 act 142
O=C(Cc1cccs1)N/N=C/C(Cl)=C/c1ccccc1	STAT1 act 147
CC[n+]1c(/C=C/c2c[nH]c3ccccc23)ccc2cc(C)ccc21	STAT1 blocker 58, STAT3 blocker 59
CC(C)CCNC(=O)c1cccc(S(=O)(=O)N2CCc3ccccc32)c1	none
COc1cccc(-c2cc(C(=O)N3CCCCCC3)no2)c1	NF-kB neuron act 7.2, APP 5'UTR act 151
CCCC(=O)Nc1ccc(NC(=O)c2ccccc2OC)cn1	none
C#CCN1C(=O)S/C(=C\c2ccc(N3CCOCC3)cc2C)C1=O	STAT1 act 132
COc1ccc(OC)c(C(=O)Cn2nnc3ccccc3c2=O)c1	none
Cc1ccccc1OCCCC(=O)NCc1ccco1	none
C[C@H](CO)NC(=O)[C@@H]1C[C@H]1[C@@H](NP(=O)(c1ccccc1)c1ccccc1)c1ccccc1	none
C=C(C(=O)c1ccccc1)C(CC(=O)c1ccccc1)c1ccccc1 (configuration not stated)	none
O=C(CSc1nnc(Nc2ccccc2)s1)NN1C(=O)NC2(CCCCC2)C1=O	none
